Source: PubChem BioAssay
Compounds with a hit are over-represented: about 0.72% of the library has one in this group of screens.
bIAP inh = bovine intestinal alkaline phosphatase inhibitors, primary screen, selectivity assay for TNAP inhibitor project, biochemical, bovine IAP, CDP-star luminescence; inhibition, % at 20 µM; 190,000 tested, under 10 active; purified bovine IAP, 30 min; AID 1019, 2008; alkaline phosphatase, intestinal [Bos taurus];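 active means over 50% inhibition of intestinal alkaline phosphatase at 20 µM in the single-dose screen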
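Incubation: 30 min reaction at room temperature / Material: purified bovine intestinal alkaline phosphatase (IAP) enzyme / Input: enzyme at 1/65,000,000 dilution / Dosing: 20 µM single dose / Signal: CDP-star luminescence signal / Reagent: CDP-star chemiluminescent phosphatase substrate, 30 µM final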
mIAP activ = activators of mouse IAP, primary screen, biochemical, luminescence, uHTS. muIAP, CDP-Star luminescence, 30 min; stronger effect = higher value; 1 = vehicle-only enzyme signal, 0 = enzyme-free wells. activation factor at 10 µM. hit rate 0.24% among 330,000. AID 2805, 2010;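 active means activation factor of at least 2 at 20 µM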
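Assay system: mouse IAP enzyme; Reagent: CDP-Star chemiluminescent phosphatase substrate; Compound: DMSO-dissolved test compounds; Incubation: 30 min, room temperature; Technique: luminescence from enzymatic CDP-Star hydrolysis; Controls: DMSO-only wells and no-enzyme negative control.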
mIAP block = inhibitors of mouse IAP, primary screen, biochemical, luminescence, uHTS. purified mouse IAP, CDP-Star luminescence, 30 min. inhibition, % at 10 µM. hit rate 0.2% among 330,000;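 active means inhibition of at least 40% at 10 µM in the primary screen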
hIAP activ = human IAP activators, primary screen, biochemical, luminescence, uHTS; Intestinal-type alkaline phosphatase (Homo sapiens), P09923; purified human IAP, CDP-Star luminescence, 30 min; stronger effect = higher value; 1 = vehicle-only enzyme, 0 = enzyme-free background; activation factor at 10 µM; hit rate 0.16% among 330,000; AID 2524, 2010;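 active means activation factor of the enzyme at least 2-fold when tested at 20 µM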
Target sequence (P09923 whole entry, looked up): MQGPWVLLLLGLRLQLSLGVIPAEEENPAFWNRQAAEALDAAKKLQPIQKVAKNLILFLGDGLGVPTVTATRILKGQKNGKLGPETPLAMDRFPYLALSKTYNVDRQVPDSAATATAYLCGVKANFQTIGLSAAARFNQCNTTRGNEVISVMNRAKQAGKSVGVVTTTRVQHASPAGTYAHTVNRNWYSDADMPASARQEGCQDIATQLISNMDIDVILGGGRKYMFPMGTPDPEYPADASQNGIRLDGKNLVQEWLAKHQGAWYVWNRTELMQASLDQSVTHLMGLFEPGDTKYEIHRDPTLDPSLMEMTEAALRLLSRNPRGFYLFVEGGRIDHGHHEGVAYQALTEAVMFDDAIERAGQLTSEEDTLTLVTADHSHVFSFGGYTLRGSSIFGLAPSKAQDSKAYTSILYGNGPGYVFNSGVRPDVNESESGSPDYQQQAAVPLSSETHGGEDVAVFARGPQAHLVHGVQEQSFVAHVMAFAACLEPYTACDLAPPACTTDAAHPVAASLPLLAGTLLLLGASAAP
hIAP inh = human IAP inhibitors, primary screen, biochemical, luminescence, uHTS | Intestinal-type alkaline phosphatase (Homo sapiens), P09923 | purified IAP, CDP-Star luminescence, 30 min | inhibition, % at 10 µM | hit rate 0.12% among 330,000 | AID 2544, 2010;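 active means inhibition reaching a set limit with compound at 10 µM in the primary screen, cut at about 35% in these data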
bIAP activator = bovine intestinal alkaline phosphatase activators, primary screen, biochemical, bovine IAP, CDP-star luminescence | purified bovine IAP, 30 min; stronger effect = higher value; fold of DMSO-control signal, blank-subtracted | activation factor at 20 µM | hit rate 0.17% among 200,000 | AID 1016, 2008;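 active means activation factor of 2 or more at 20 µM, a signal rise over negative controls twice the positive control's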
hIAP act confirm = human IAP activators, confirmation, biochemical, luminescence, single concentration, uHTS hits; shares compounds with hIAP activ; purified IAP, CDP-Star luminescence, 30 min; stronger effect = lower value; activation (%Activity, negative = activation), % at 8.3 µM; hit rate 10% among 880;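 active means at least twofold enzyme activation in any of six single-dose repeats, which the averaged readout prints as negative percent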
A number is an active result.

`Cc1ccc(S(=O)(=O)NC(CC(=O)NCC2CCCO2)c2ccco2)cc1` (centres undefined) gave bIAP inh inactive, mIAP activ inactive, mIAP block inactive, hIAP activ inactive, hIAP inh 39, bIAP activator inactive and hIAP act confirm inactive.
`O=S(=O)(c1cccs1)N1CCC(CO)(Cc2ccc(Cl)cc2)CC1` gave bIAP inh inactive, mIAP activ inactive, mIAP block inactive, hIAP activ inactive, hIAP inh inactive and bIAP activator inactive.
Screening C[C@H](NC(=O)NCc1ccc(F)cc1)C(=O)O returned bIAP inh inactive, mIAP activ inactive, mIAP block inactive, hIAP activ inactive, hIAP inh inactive and bIAP activator inactive.
`CN(C)c1ccc(NC(=O)Nc2cccc(Cl)c2)cc1` gave bIAP inh inactive, mIAP activ inactive, mIAP block inactive, hIAP activ inactive, hIAP inh inactive and bIAP activator inactive.
Screening Cc1ccc(C(=O)NNC(=O)CCC(=O)NCc2ccccc2)cc1Br returned mIAP activ inactive, mIAP block inactive, hIAP activ 2.2, hIAP inh inactive and hIAP act confirm inactive.
Screening COc1ccc(NC(=S)NC(=O)/C=C/c2ccco2)c(OC)c1 returned mIAP activ inactive, mIAP block inactive, hIAP activ inactive and hIAP inh inactive.
`CC1=Nc2ccccc2N=C(NC(=O)CSC(=S)N2CCN(C)CC2)C1c1ccccc1` (centres undefined) gave mIAP activ inactive, mIAP block inactive, hIAP activ 2.4, hIAP inh inactive and hIAP act confirm inactive.
Screening O=C(CCCN1C(=O)/C(=C/c2cccs2)SC1=S)Nc1ccc(O)c(C(=O)O)c1 returned bIAP inh inactive and bIAP activator inactive.
For CN(C)c1ccc(NC(=O)Nc2csc3ccccc23)cc1 the results were mIAP activ inactive, mIAP block inactive, hIAP activ inactive, hIAP inh inactive and hIAP act confirm inactive.
For COc1ccc(C(=O)NC(=S)NNC(=O)c2ccc(NC(C)=O)cc2)cc1Br the results were bIAP inh inactive, mIAP activ inactive, mIAP block inactive, hIAP activ 2.1, hIAP inh inactive, bIAP activator inactive and hIAP act confirm inactive.
For COCCn1c(C)cc(/C=C2/NC(=O)N(c3ccc(Cl)cc3)C2=O)c1C the results were bIAP inh inactive, mIAP activ inactive, mIAP block inactive, hIAP activ inactive, hIAP inh inactive and bIAP activator inactive.
O=C(CCN1C(=O)/C(=C/c2ccccc2Cl)SC1=S)NNC(=O)c1ccccc1O was read as mIAP activ inactive, mIAP block inactive, hIAP activ 2.1, hIAP inh inactive and hIAP act confirm inactive.
`CN(C)c1ccc(N=Nc2ccccc2C(=O)OCC(=O)NC2CCCC2)cc1` gave bIAP inh inactive, mIAP activ inactive, mIAP block inactive, hIAP activ inactive, hIAP inh 40, bIAP activator inactive and hIAP act confirm inactive.
COC(=O)/C=C/c1cc(F)ccc1S(=O)(=O)NC(C)(C)C was read as mIAP activ inactive, mIAP block inactive, hIAP activ inactive and hIAP inh inactive.
For COc1cccc(CNc2ccccc2O)c1OCc1ccccc1F the results were bIAP inh inactive, mIAP activ inactive, mIAP block inactive, hIAP activ inactive, hIAP inh inactive and bIAP activator inactive.
Cc1nnc(NC(=O)CSc2n[nH]c(-c3ccccc3C)n2)s1 was read as mIAP activ inactive, mIAP block inactive, hIAP activ inactive, hIAP inh 41 and hIAP act confirm inactive.
`Cc1cc(C)nc(Nc2n[nH]c(COc3ccccc3)n2)n1` gave bIAP inh inactive, mIAP activ inactive, mIAP block inactive, hIAP activ inactive, hIAP inh inactive and bIAP activator inactive.
CSCC[C@H](NC(=O)c1cccc(S(=O)(=O)N2CCCCCC2)c1)c1nc2ccccc2[nH]1 was read as mIAP activ inactive, mIAP block inactive, hIAP activ inactive and hIAP inh inactive.
For c1ccc(-c2cc3c(ccc4nonc43)nn2)cc1 the results were bIAP inh inactive, mIAP activ inactive, mIAP block inactive, hIAP activ inactive, hIAP inh inactive and bIAP activator inactive.
CC(C)[C@H](NC(=O)c1ccccc1)C(=O)NC1=NCCS1 was read as mIAP activ inactive, mIAP block inactive, hIAP activ inactive and hIAP inh inactive.
For C#CCOCCOCCOCCNc1nc(N2CCN(C(=O)Cn3cc(CCCN=C(N)N)nn3)CC2)nc(N2CCN(C(=O)[C@H]([C@@H](C)CC)n3cc(CCCCN)nn3)CC2)n1 the results were mIAP activ inactive, mIAP block inactive, hIAP activ inactive and hIAP inh inactive.
`O=C(CCCSc1ccccc1)Nc1nc(-c2ccco2)c(-c2ccco2)s1` gave bIAP inh inactive and bIAP activator inactive.
O=c1c2cc(O)c(O)cc2oc2cc(O)c(C3OC(CO)C(O)C(O)C3O)c(O)c12 (centres undefined) was read as mIAP activ inactive, mIAP block inactive, hIAP activ inactive, hIAP inh 82 and hIAP act confirm -148.
`CCc1cccc(NC(=O)CCNS(=O)(=O)c2ccc3[nH]c(=O)oc3c2)c1` gave mIAP activ inactive, mIAP block inactive, hIAP activ inactive and hIAP inh inactive.
Screening COc1cc(C(=O)NC(=S)NNC(=O)c2cnccn2)cc(OC)c1OC returned bIAP inh inactive, mIAP activ inactive, mIAP block inactive, hIAP activ 2.16, hIAP inh inactive, bIAP activator inactive and hIAP act confirm inactive.
Screening CC(=O)Nc1sc(N/N=C\c2ccccc2)nc1-c1cccs1 returned bIAP inh inactive, mIAP activ inactive, mIAP block inactive, hIAP activ inactive, hIAP inh inactive and bIAP activator inactive.
`COc1ccc(-c2c(C)n([O-])c3c([n+]2=O)CCCC3)cc1` gave bIAP inh inactive, mIAP activ inactive, mIAP block inactive, hIAP activ 2.22, hIAP inh inactive, bIAP activator inactive and hIAP act confirm inactive.
For O=C(CSc1ncn[nH]1)NCCc1ccccc1 the results were bIAP inh inactive, mIAP activ inactive, mIAP block inactive, hIAP activ 2.6, hIAP inh inactive, bIAP activator inactive and hIAP act confirm -113.
Screening COc1ccc(NC(=O)C2CCN(Cc3cnn(-c4ccccc4)c3-n3cccc3)CC2)cc1OC returned bIAP inh inactive, mIAP activ inactive, mIAP block inactive, hIAP activ 2, hIAP inh inactive, bIAP activator 3.3 and hIAP act confirm inactive.
